Experimental data collected from several papers.
Compare with care: the assays were run in different laboratories.
KIT: Mast/stem cell growth factor receptor Kit (KIT, Homo sapiens, UniProt P10721)
KIT D816H: Mast/stem cell growth factor receptor Kit (KIT, Homo sapiens, UniProt P10721, D816H)
KIT L576P: Mast/stem cell growth factor receptor Kit (KIT, Homo sapiens, UniProt P10721, L576P)
KIT T670I/V559D: Mast/stem cell growth factor receptor Kit (KIT, Homo sapiens, UniProt P10721, T670I/V559D)

| Compound | target | read-out | mode | method | tested at | measurement | result |
| --- | --- | --- | --- | --- | --- | --- | --- |
| COc1ccc2oc(-c3ccc4nc(N)oc4c3)c/c(=N\c3ccccc3NC(=O)CCN)c2c1 | KIT | binding | – | – | 1 µM | remaining binding | 111% |
| Cc1ccc(NC(=O)c2ccnc(C(F)(F)F)c2)cc1-c1cc(OCCO)nc(N2CCOCC2)c1 | KIT D816H | binding | – | – | 1 µM | remaining binding | 99% |
| CO[C@@H]1[C@H](N(C)C(=O)c2ccccc2)C[C@H]2O[C@]1(C)n1c3ccccc3c3c4c(c5c6ccccc6n2c5c31)C(=O)NC4 | KIT D816H | enzyme activity | inhibitor | – | 1 µM | inhibition | 98% |
| C1=C/COCc2cc(ccc2OCCN2CCCC2)Nc2nccc(n2)-c2cccc(c2)COC/1 | Mast/stem cell growth factor receptor Kit, autoinhibited (KIT, Homo sapiens, UniProt P10721) | binding | – | – | 0.1 µM | remaining binding | 17% |
| C=CC(=O)N1CCC([C@@H]2CCNc3c(C(N)=O)c(-c4ccc(Oc5ccccc5)cc4)nn32)CC1 | KIT | enzyme activity | inhibitor | – | 1 µM | inhibition | 17% |
| N#Cc1ccc(NC(=O)Nc2ccccc2)cc1 | KIT | cell-free assay | – | competition with immobilised ligand | 25 µM | remaining binding | 49% |
| CN1CCN(C(=O)c2ccc(NC(=O)Nc3ccc(N(C)c4ccnc(Nc5ccc(CS(C)(=O)=O)cc5)n4)cc3)cc2)CC1 | KIT | binding | – | competition with immobilised ligand | 1 µM | remaining binding | 0% |
| CC#CC(=O)N1CCC[C@H]1c1nc(-c2ccc(C(=O)Nc3ccccn3)cc2)c2c(N)nccn12 | KIT L576P | enzyme activity | inhibitor | – | 1 µM | inhibition | 13% |
| C[C@H]1CC[C@H](n2c3cnccc3c3cnc(Nc4ccc5c(n4)CCN(C(=O)CO)C5)nc32)CC1 | Mast/stem cell growth factor receptor Kit (KIT, Homo sapiens, UniProt P10721, A829P) | cell-free assay | – | – | 1 µM | remaining signal | 36% |
| C#Cc1cnc(Nc2ccnc(CO)c2)nc1Nc1ccccc1S(C)(=O)=NC#N (stereo not drawn) | KIT T670I/V559D | cell-free assay | – | – | 1 µM | remaining signal | 79% |
| COc1ccc2[nH]c3c4[nH]c5ccc(OC)cc5c4c4c(c3c2c1)C(=O)NC4=O | KIT T670I/V559D | binding | – | – | 1 µM | remaining binding | 49% |
| CCCCC(=O)Nc1ccc(-c2ccc3ncn(CCC)c(=O)c3c2)cn1 | KIT L576P | binding | – | competition with immobilised ligand | 0.5 µM | remaining binding | 87% |
